From ChEMBL document CHEMBL1921692 (J Med Chem, 2011)
In brackets after ≈: the same amount, converted by molar mass. Activity calls are given as the source filed them.

Tests used:
[1] = Oral bioavailability in Sprague-Dawley rat at 8 mg/kg; details: in vivo
[2] = system: Rattus norvegicus; experiment: Induction of gastric emptying in overnight-fasted po dosed Wistar rat administered 30 mins prior methylcellulose meal by […] analysis; type: functional, organism-based; details: Stomach
[3] = Permeability across mucosal to serosal side in human Caco2 cells; type: ADME, cell-based; details: Caco-2, read-out: permeability
[4] = AUC (0 to infinity) in Sprague-Dawley rat at 8 mg/kg, po; type: ADME, organism-based; parameters: time infinity, dose 8 mg/kg, route oral; details: plasma
In short: (§1)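 Male Sprague−Dawley rats (250 ± 20 g), 3 per compound in a single experiment, gavage 8 mg/kg in physiological saline. Blood taken at 12 time points over 6 h into K3EDTA tubes. Plasma stored at −20 °C, assayed by LC-MS/MS, noncompartmental analysis.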

[5] = system: Rattus norvegicus; experiment: Induction of gastric emptying in overnight-fasted iv dosed Wistar rat measured after 15 mins by […] analysis; type: functional, organism-based, Stomach
In short: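 Overnight-fasted male Wistar rats (200 ± 20 g), N = 5 per point. Compound given IV in 9% 2-hydroxypropyl-β-cyclodextrin together with an oral 2% methylcellulose meal containing 0.05% phenol red (2 mL). Sacrifice 15 min later; phenol red left in stomach read at 560 nm. […] Metoclopramide positive control at 10 mg/kg IV.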

[6] = Volume of distribution at steady state in Sprague-Dawley rat at 2 m/kg, iv; type: ADME, organism-based; details: in vivo, read-out: Vdss
[7] = Cmax in Sprague-Dawley rat at 8 mg/kg, po; type: ADME, organism-based; parameters: dose 8 mg/kg, route oral; details: in vivo
In short: as §1

[8] = Permeability across serosal to mucosal side human Caco2 cells; type: ADME, cell-based; details: Caco-2, read-out: permeability
[9] = biological target: T1, Growth hormone secretagogue receptor type 1 (Homo sapiens, UniProt Q92847); experiment: Agonist activity at human GRLN receptor expressed in HEK293 cells assessed as calcium binding by Ca2+ bioluminescence aequorin assay; type: functional, cell-based
T1 sequence (Q92847 whole entry): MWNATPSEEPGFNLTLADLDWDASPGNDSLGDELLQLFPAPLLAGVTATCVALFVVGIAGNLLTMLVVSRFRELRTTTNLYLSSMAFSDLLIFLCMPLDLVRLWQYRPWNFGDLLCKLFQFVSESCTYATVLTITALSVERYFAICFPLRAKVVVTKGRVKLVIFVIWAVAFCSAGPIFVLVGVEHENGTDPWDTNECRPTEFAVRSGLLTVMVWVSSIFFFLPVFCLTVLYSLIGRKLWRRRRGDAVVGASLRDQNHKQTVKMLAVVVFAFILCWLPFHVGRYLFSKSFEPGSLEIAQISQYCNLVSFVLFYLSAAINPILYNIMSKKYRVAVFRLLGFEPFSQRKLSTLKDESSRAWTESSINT
In short: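 HEK-293 cells expressing human GRLN. Ca2+ bioluminescence read out by aequorin. Duplicate samples, maximum tolerated interassay variability ±10%. Full agonism defined as maximal response >70% of that of octanoylated human ghrelin.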

[10] = biological target: T1, Growth hormone secretagogue receptor type 1; experiment: Displacement of [125I-His9]-ghrelin from human GRLN receptor by radioligand binding assay
In short: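 Competitive binding on isolated membranes expressing GRLN, with 125I-His-9 octanoylated ghrelin as radioligand.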

[11] = Elimination half life in Sprague-Dawley rat at 2 m/kg, iv; type: ADME, organism-based; details: in vivo, read-out: beta t1/2
[12] = Half life in human liver microsomes; type: ADME, Microsome
[13] = Drug metabolism in rat liver microsomes after 15 mins; type: ADME, Microsome; details: read-out: Drug metabolism
[14] = Clearance in Sprague-Dawley rat at 2 m/kg, iv; type: ADME, organism-based; details: in vivo
[15] = Aqueous solubility of the compound; type: physicochemical
[16] = biological target: T1, Growth hormone secretagogue receptor type 1; experiment: Partial agonist activity at GRLN receptor at 3 uM by aequorin assay; type: functional
In short: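 Aequorin Ca2+ bioluminescence in HEK-293 cells expressing human GRLN. Response at a 3 μM test concentration expressed relative to the maximal response to octanoylated human ghrelin.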

[17] = Dissociation constant, pKa of the compound; type: physicochemical

| EC50 [9] [nM] | Ki [10] [nM] | Compound | further results |
| --- | --- | --- | --- |
| – | 12 | C[C@@H]1C(=O)N[C@H](Cc2ccc(F)cc2)C(=O)NCCCc2ccccc2OC(C)(C)CN[C@@H](C2CC2)C(=O)N1C | Activity [16]: 40% |
| 18 | 15 | C[C@@H]1CN[C@@H](C2CC2)C(=O)N(C)[C@H](C)C(=O)N[C@H](Cc2ccc(Cl)cc2)C(=O)NCCCc2ccccc2O1 | bioavailability [1]: 22%; clearance [14]: 24 mL/min/kg; AUC(0-inf) [4]: 1.23 µM·h; EC50 [5]: 0.84 mg/kg; Vd [6]: 1.4 L/kg; Cmax [7]: 670 nM; half-life [11]: 41 min |
| – | 21 | C[C@@H]1C(=O)N[C@H](Cc2cccc(F)c2)C(=O)NCCCc2ccccc2OCCN[C@@H](C2CC2)C(=O)N1C | – |
| – | 6.4 | CC[C@H](C)[C@@H]1NCCOc2ccccc2CCCNC(=O)[C@@H](Cc2ccccc2)NC(=O)[C@@H](C)N(C)C1=O | – |
| – | 580 | CCC[C@@H]1NCCOc2ccccc2CCCNC(=O)[C@@H](Cc2ccccc2)NC(=O)[C@H](C)N(C)C1=O | – |
| – | 7.3 | C[C@@H]1C(=O)N[C@H](Cc2ccc(F)cc2)C(=O)NCCCc2ccccc2OCCN[C@@H](C2CC2)C(=O)N1C | clearance [14]: 72 mL/min/kg; Vd [6]: 1.4 L/kg; half-life [11]: 14 min |
| – | 35 | CC[C@H]1NC(=O)[C@H]([C@@H](C)CC)NC[C@@H](C)Oc2ccccc2CCCNC(=O)[C@@H](Cc2ccccc2)NC1=O | – |
| 49 | 0.38 | C[C@@H]1CN[C@@H](C2CCCCC2)C(=O)N(C)[C@H](C)C(=O)N[C@H](Cc2ccc(F)cc2)C(=O)NCCCc2ccccc2O1 | clearance [14]: 43 mL/min/kg; Vd [6]: 4.7 L/kg; solubility [15]: ≤ 10 µg/mL; half-life [11]: 74 min |
| – | 34 | C[C@@H]1CN[C@@H](C2CC2)C(=O)N(C)[C@H](C)C(=O)N[C@H](Cc2ccccc2)C(=O)NCCCc2ccccc2O1 | clearance [14]: 25 mL/min/kg; Vd [6]: 1.3 L/kg; half-life [11]: 32 min |
| – | 25 | CC(C)C[C@@H]1NCCOc2ccccc2CCCNC(=O)[C@@H](Cc2ccccc2)NC(=O)[C@@H](C)N(C)C1=O | – |
| 8.2 | 5 | Cc1ccc(C[C@H]2NC(=O)[C@@H](C)N(C)C(=O)[C@H](C3CC3)NCCOc3ccccc3CCCNC2=O)cc1 | – |
| 23 | 4.4 | C[C@@H]1C(=O)N[C@H](Cc2ccccc2)C(=O)NCCCc2ccccc2OCCN[C@@H](C2CC2)C(=O)N1C | pKa [17]: 6.72 |
| 40 | 16 | CCC[C@@H]1NCCOc2ccccc2CCCNC(=O)[C@@H](Cc2ccccc2)NC(=O)[C@@H](C)N(C)C1=O | pKa [17]: 6.45 |
| 26 | 56 | C[C@@H]1C(=O)N[C@H](Cc2ccc(F)cc2)C(=O)NCCCc2ccccc2O[C@@H](C)CN[C@@H](C2CC2)C(=O)N1C | – |
| – | 61 | C[C@@H]1CN[C@@H](C2CC2)C(=O)N(C)[C@H](C)C(=O)N[C@H](Cc2ccc(F)cc2)C(=O)NCCCc2ccc(F)cc2O1 | bioavailability [1]: 15%; clearance [14]: 9 mL/min/kg; AUC(0-inf) [4]: 2.08 µM·h; EC50 [5]: 1.38 mg/kg; Vd [6]: 0.9 L/kg; Cmax [7]: 750 nM; half-life [11]: 66 min |
| – | 104 | CC(C)[C@@H]1NC[C@@H](C)Oc2ccccc2CCCNC(=O)[C@@H](Cc2ccc(F)cc2)NC(=O)[C@@H](C)N(C)C1=O | clearance [14]: 40 mL/min/kg; Vd [6]: 2 L/kg; half-life [11]: 34 min |
| 760 | 9 | CC1COc2ccccc2CCCNC(=O)[C@@H](Cc2ccc(F)cc2)NC(=O)[C@@H](C)N(C)C(=O)[C@H](C2CC2)N1 (mixture of isomers) | – |
| – | 6.2 | C[C@@H]1C(=O)N[C@H](Cc2ccccc2F)C(=O)NCCCc2ccccc2OCCN[C@@H](C2CC2)C(=O)N1C | – |

More lines, now with the values behind:

| Compound | EC50 [9] [nM] | Ki [10] [nM] | further results |
| --- | --- | --- | --- |
| CC[C@H](C)[C@@H]1NCCOc2ccccc2CCCNC(=O)[C@@H](Cc2ccc(Cl)cc2)NC(=O)[C@@H](C)N(C)C1=O | 20 | 0.35 | bioavailability [1]: 3%; Activity [2]: inactive; Papp A→B [3]: 14 ×10⁻⁶ cm/s; AUC(0-inf) [4]: 0.0585 µM·h; EC50 [5]: 0.39 mg/kg; Vd [6]: 3.2 L/kg; Cmax [7]: 60 nM; Papp B→A [8]: 15 ×10⁻⁶ cm/s; half-life [11]: 33 min; half-life [12]: 5 min; metabolised at […] [13]: 86% |
| C[C@@H]1C(=O)N[C@H](Cc2ccc(C(F)(F)F)cc2)C(=O)NCCCc2ccccc2OCCN[C@@H](C2CC2)C(=O)N1C | 11 | 7 | – |
| CCCCCCCC(=O)OC[C@H](NC(=O)CNC(=O)[C@@H](N)CCCNC(=N)N)C(=O)N[C@@H](CO)C(=O)N[C@@H](Cc1ccccc1)C(=O)N[C@@H](CC(C)C)C(=O)N[C@@H](CO)C(=O)N1CCC[C@H]1C(=O)N[C@@H](CCC(=O)O)C(=O)N[C@@H](Cc1cnc[nH]1)C(=O)N[C@@H](CCC(N)=O)C(=O)N[C@@H](CCCCN)C(=O)N[C@@H](C)C(=O)N[C@@H](CCC(N)=O)C(=O)N[C@@H](CCC(N)=O)C(=O)N[C@@H](CCCNC(=N)N)C(=O)N[C@@H](CCCCN)C(=O)N[C@@H](CCC(=O)O)C(=O)N[C@@H](CO)C(=O)N[C@@H](CCCCN)C(=O)N[C@@H](CCCCN)C(=O)N1CCC[C@H]1C(=O)N1CCC[C@H]1C(=O)N[C@@H](C)C(=O)N[C@@H](CCCCN)C(=O)N[C@@H](CC(C)C)C(=O)N[C@@H](CCC(N)=O)C(=O)N1CCC[C@H]1C(=O)O [GHRELIN] | – | – | Activity [2]: inactive; EC50 [5]: 0.04 mg/kg |
| C[C@@H]1C(=O)N[C@H](Cc2ccc(F)cc2)C(=O)NCCCc2cc(F)ccc2OCCN[C@@H](C2CC2)C(=O)N1C | – | 58 | – |
| CCC[C@@H]1NC[C@@H](C)Oc2ccccc2CCCNC(=O)[C@@H](Cc2ccc(F)cc2)NC(=O)[C@@H](C)N(C)C1=O | – | 34 | clearance [14]: 41 mL/min/kg; Vd [6]: 1.7 L/kg; solubility [15]: 100 µg/mL (≈ 185 µM); half-life [11]: 29 min |
| CCC[C@@H]1NCCOc2ccccc2CCCNC(=O)[C@@H](Cc2ccc(O)cc2)NC(=O)CN(C)C1=O | 39 | 120 | – |
| CC[C@H](C)[C@@H]1NCCOc2ccccc2CCNC(=O)[C@@H](Cc2ccccc2)NC(=O)[C@@H](C)N(C)C1=O | 530 | 210 | – |
| C[C@@H]1C(=O)N[C@H](Cc2ccc(F)cc2)C(=O)NCCCc2cccc3c2O[C@H](CC3)CN[C@@H](C2CC2)C(=O)N1C | 85 | 0.9 | clearance [14]: 13 mL/min/kg; Vd [6]: 1.1 L/kg; half-life [11]: 59 min |
| CC[C@H](C)[C@@H]1NC[C@@H](C)Oc2ccccc2CCCNC(=O)[C@@H](Cc2ccccc2)NC(=O)[C@@H](C(C)C)NC1=O | – | 380 | – |
| CC[C@H](C)[C@@H]1NCCCc2ccccc2CCCNC(=O)[C@@H](Cc2ccccc2)NC(=O)[C@@H](C)N(C)C1=O | – | 81 | – |
| CCC[C@@H]1NCCOc2ccccc2CCCNC(=O)[C@@H](Cc2ccccc2)NC(=O)[C@@H](C)NC1=O | – | 500 | – |
| C[C@@H]1C(=O)N[C@H](Cc2ccc(F)cc2)C(=O)NCCCc2cccc3c2O[C@@H](CC3)CN[C@@H](C2CC2)C(=O)N1C | – | 19 | – |
| CN1CC(=O)N[C@H](Cc2ccccc2)C(=O)NCCCc2ccccc2OCCN[C@@H](CCCCN)C1=O | – | 1100 | – |
| CN1CC(=O)N[C@H](Cc2ccccc2)C(=O)NCCCc2ccccc2OCCN[C@@H](Cc2ccccc2)C1=O | – | 670 | – |
| CC[C@H](C)[C@@H]1NCCOc2ccccc2CCCNC(=O)[C@@H](CCc2ccccc2)NC(=O)[C@@H](C)N(C)C1=O | – | 43 | – |
| CC[C@H](C)[C@@H]1NC[C@@H](C)Oc2ccccc2CCCNC(=O)[C@@H](Cc2ccc(F)cc2)NC(=O)[C@@H](C)N(C)C1=O | – | 32 | clearance [14]: 40 mL/min/kg; Vd [6]: 2.5 L/kg; solubility [15]: 100 µg/mL (≈ 180 µM); half-life [11]: 44 min |
| CC[C@H](C)[C@@H]1NCCCCCCCCNC(=O)[C@@H](Cc2ccccc2)NC(=O)[C@@H](C)N(C)C1=O | – | 1500 | – |
| CCC[C@H](NCCOc1ccccc1/C=C/CNC(C)=O)C(=O)N(C)CC(=O)N[C@H](Cc1ccccc1)C(N)=O | – | > 10000 | – |
| CC[C@H](C)[C@@H]1NCCCc2ccccc2CCNC(=O)[C@@H](Cc2ccccc2)NC(=O)[C@@H](C)N(C)C1=O | – | 400 | – |
| CC[C@H](C)[C@@H]1NCCCC/C=C/CCNC(=O)[C@@H](Cc2ccccc2)NC(=O)[C@@H](C)N(C)C1=O (mixture of isomers) | 310 | 160 | – |
| CC[C@H](C)[C@@H]1NCCCc2ccccc2CCCCNC(=O)[C@@H](Cc2ccccc2)NC(=O)[C@@H](C)N(C)C1=O | 360 | 78 | – |
| CCC[C@H]1NCCOc2ccccc2CCCNC(=O)[C@@H](Cc2ccccc2)NC(=O)CN(C)C1=O | – | 1200 | – |
| CCCC[C@H]1NC(=O)CN(C)C(=O)[C@H](CCC)NCCOc2ccccc2CCCNC1=O | – | 400 | – |
| CCC[C@@H]1NCCOc2ccccc2CCCNC(=O)[C@@H](Cc2ccccc2)NC(=O)CN(C)C1=O | – | 68 | – |
| CCC[C@@H]1NCCOc2ccccc2CCCNC(=O)[C@H](Cc2ccccc2)NC(=O)CN(C)C1=O | – | 380 | – |
